From PubChem BioAssay
T cruzi repl = T. cruzi replication inhibition. T. cruzi beta-gal in NIH3T3, luminescence, 90 h. inhibition, % (no concentration beside the values). hit rate 1.4% among 300,000;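 active means mean inhibition across valid replicates above about 55%, limit read from the data; inconclusive means mean below that limit but half or more replicates reach it; inactive means mean below it, under half of replicates reach it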;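 further: signal also drops with host cell toxicity which is not excluded here; higher percent means less beta-gal luminescence so fewer parasites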
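Assay system: NIH/3T3 fibroblasts plus reporter T. cruzi. Amount: NIH/3T3 cells, 5,000 per well. Buffer or medium: DMEM, 2% fetal bovine serum. Doses: compound pinned at 50 nL/well, DMSO. Schedule: ≥90 h infection period, 3 h prior cell attachment. Signal: luminescent β-galactosidase signal after 60 min lysis. Read-out: parasite load inhibition, %.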
MEKK2 mut-MEK5 = signal of MEK5 binding to mutant human MEKK2 PB1 domain | AID 1530 | hit rate 0.35% among 290,000 | bead flow cytometry, Alexa488-MEK5 binding to MEKK2 mutant | percent response, % at 10 µM; in the data active means percent response above about 24%, passing the limit was not always enough
MEKK3 PB1 HTS = modulators (inhibitors or enhancers) of MEK5 binding to human MEKK3 PB1 domain; Q99759; bead-based flow cytometry, Alexa488-MEK5 binding to MEKK3; actives lie on both sides; 0 = blocked by unlabeled MEK5, 100 = vehicle; binding response (% of control), % at 10 µM; hit rate 1.4% among 290,000; AID 1529;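 active means binding response more than 3 SD above or below the average of its plate-row segment, actives on both sides; inconclusive means wells at one plate position flagged as instrument error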;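 further: Alexa488 bead fluorescence after subtracting the streptavidin-only scavenger bead signal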
Target sequence (Q99759 whole entry, looked up, the tested form may be a part): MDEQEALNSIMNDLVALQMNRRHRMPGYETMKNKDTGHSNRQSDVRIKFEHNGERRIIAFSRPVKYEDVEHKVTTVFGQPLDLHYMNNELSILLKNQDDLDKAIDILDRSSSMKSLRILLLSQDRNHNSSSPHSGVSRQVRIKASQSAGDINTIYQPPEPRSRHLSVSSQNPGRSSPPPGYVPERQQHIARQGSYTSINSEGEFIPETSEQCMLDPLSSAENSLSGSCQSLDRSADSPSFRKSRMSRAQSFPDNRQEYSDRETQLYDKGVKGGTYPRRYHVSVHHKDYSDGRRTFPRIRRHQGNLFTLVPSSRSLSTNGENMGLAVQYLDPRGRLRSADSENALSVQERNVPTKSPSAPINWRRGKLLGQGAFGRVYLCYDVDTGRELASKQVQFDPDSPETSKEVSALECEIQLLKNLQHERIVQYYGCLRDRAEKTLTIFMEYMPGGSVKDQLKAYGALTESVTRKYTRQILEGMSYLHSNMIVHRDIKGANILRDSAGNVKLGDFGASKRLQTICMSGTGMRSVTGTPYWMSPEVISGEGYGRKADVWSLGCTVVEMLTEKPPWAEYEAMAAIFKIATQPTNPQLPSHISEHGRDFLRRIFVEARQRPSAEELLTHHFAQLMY
DNA FID counter = fluorescent intercalator displacement, NS3 helicase counter-screen; hit rate 0.17% among 290,000; AID 1845; inhibition, % at 7.9 µM; DNA fluorescent intercalator displacement, fluorescence; in the data active means inhibition above about 37%;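 further: higher means more ethidium bromide displaced from hairpin DNA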
NS3 helicase inh = HCV NS3 helicase inhibition; NS3 helicase DNA unwinding, Cy5 molecular beacon fluorescence; inhibition, % at 10.9 µM; hit rate 0.56% among 290,000;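 active means inhibition above the mean of all tested compounds plus 3 SD, set per campaign, cut at about 35% in these data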
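Measured by: Cy5 fluorescence, 0 and 60 min reads / Assay system: NS3 helicase fragment of HCV / Control set: low DMSO, high thioflavine S at 110 µM / Times: 1 h reaction at 25 °C, ATP-initiated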
MEKK2wt PB1 HTS = raises or lowers MEK5 binding to wildtype human MEKK2 PB1 domain | Q9Y2U5 | bead flow cytometry, Alexa488-MEK5 binding to MEKK2 WT; actives lie on both sides | binding response (% of control), % at 10 µM | hit rate 1.1% among 290,000; in the data active means binding response below about 67% or above about 130%; inconclusive means no clear call, values can overlap the other calls; inactive means in between
MEKK2wt confirm = raises or lowers MEK5 binding to wildtype human MEKK2, retest; AID 1892; bead flow cytometry, Alexa488-MEK5 binding to MEKK2 WT; actives lie on both sides; binding response (% of control), % at 10 µM; hit rate 2.4% among 5,900; shares compounds with MEKK3 PB1 HTS; in the data active means binding response below about 16% or above about 210%; inactive means in between
MEKK2mut confirm = signal of MEK5 binding to mutant human MEKK2, retest; percent response, % at 10 µM; shares compounds with MEKK3 PB1 HTS; bead flow cytometry, Alexa488-MEK5 binding to MEKK2 mutant; hit rate 2% among 5,900; in the data active means percent response mostly above about 71%, no sharp cut-off; inactive means mostly below about 38%;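 further: higher means compound restores mutant binding toward wildtype level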
MEKK3-MEK5 inh = MEKK3-MEK5 PB1 inhibition, single concentration confirmation | shares compounds with MEKK3 PB1 HTS | bead flow cytometry, Alexa488-MEK5 binding to MEKK3; stronger effect = lower value | binding response (% of control), % at 10 µM | hit rate 1.8% among 5,900;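 active means binding response below 72% of control, or above a set upper limit, though filed actives all read lower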
Large screens that a line does not name were inactive (follow-up assays come after a bar, where shown); [ ] = another dose, or the depositor's remark. The list is not random: actives were taken first. Their share in the collection is about 4.1%.

O=C(c1ccc(Cl)c(NC2=NC3CS(=O)(=O)CC3S2)c1)N1CCN(c2ccc(F)cc2)CC1 (stereo unspecified)	none
Cc1ccc(S(=O)(=O)N2CC(C)N(C(=O)N3CCOCC3)C2C)cc1 (stereo unspecified)	none
O=c1c2sccc2nc(SCc2ccc([N+](=O)[O-])cc2)n1Cc1ccccn1	MEKK3 PB1 HTS 63.0[inhibitor] | MEKK2wt confirm inactive | MEKK2mut confirm inactive | MEKK3-MEK5 inh inactive
Cc1cccc(Nc2nc(NCc3ccco3)c3ccccc3n2)c1	MEKK2wt PB1 HTS 145.0 | MEKK2wt confirm inactive | MEKK2mut confirm inactive | MEKK3-MEK5 inh inactive
CN(C)CCCNC(=O)c1cc(C(=O)c2ccccc2)c[nH]1	none
Cc1ccc(CSCC(=O)Nc2ccc(N3CCOCC3)cc2N2CCOCC2)cc1	none (no result: MEKK2 mut-MEK5, MEKK3 PB1 HTS, DNA FID counter, NS3 helicase inh, MEKK2wt PB1 HTS)
CCC(=O)N(CCc1ccccc1)Cc1cc2cc(OC)ccc2[nH]c1=O	MEKK3 PB1 HTS 135.0 | MEKK2wt confirm inactive | MEKK2mut confirm inactive | MEKK3-MEK5 inh inactive
CCN=C1NN=C(c2cc(C)n(CCc3ccccc3)c2C)CS1	none (no result: T cruzi repl)
Cc1ccccc1N(C(=O)Cc1cccs1)C(C(=O)NCC1CCCO1)c1cccnc1 (stereo unspecified)	none
C#CCOCCOCCOCCNc1nc(N2CCN(C(=O)[C@H]([C@@H](C)CC)n3cc([C@@H](N)CO)nn3)CC2)nc(N2CCN(C(=O)[C@H](Cc3ccc(O)cc3)n3cc([C@@H](N)C(C)CC)nn3)CC2)n1 (stereo partly specified)	none
CCN1/C(=C/C=C/C=C/c2sc3ccccc3[n+]2CC)Sc2ccccc21	T cruzi repl 58.0, MEKK3 PB1 HTS 18.0[inhibitor], MEKK2wt PB1 HTS 15.0[inhibitor] | MEKK2wt confirm inactive | MEKK2mut confirm inactive | MEKK3-MEK5 inh 26.0
O=C(O)C1Nc2ccc(OC(F)(F)F)cc2C2C=CCC12 (stereo unspecified)	none (no result: DNA FID counter, NS3 helicase inh)
CCOc1ccc(S(=O)(=O)N2CCN(Cc3ccco3)CC2)cc1	none
O=C(COc1ccccc1[N+](=O)[O-])N/N=C/c1ccc(OC(=O)c2ccco2)cc1	MEKK3 PB1 HTS 139.0 | MEKK2wt confirm inactive | MEKK2mut confirm inactive | MEKK3-MEK5 inh inactive
NS(=O)(=O)c1ccc(Nc2ccc3nonc3c2[N+](=O)[O-])cc1	MEKK3 PB1 HTS 133 | MEKK2wt confirm inactive | MEKK2mut confirm inactive | MEKK3-MEK5 inh inactive
COc1cc2c(C(=O)NCCCN3CCN(c4cccc(Cl)c4)CC3)cn(C)c(=O)c2cc1OC	MEKK3 PB1 HTS 127, MEKK2wt PB1 HTS 146 | MEKK2wt confirm inactive | MEKK2mut confirm inactive | MEKK3-MEK5 inh inactive
COc1ccc2nc(NC(=O)Cn3cnc4ccccc4c3=O)sc2c1	MEKK3 PB1 HTS 68.0[inhibitor], MEKK2wt PB1 HTS 49.0[inhibitor] | MEKK2wt confirm inactive | MEKK2mut confirm inactive | MEKK3-MEK5 inh inactive
O=C(C#Cc1ccccc1)Nc1cccc(F)c1	none
Cc1cnc(NC(=O)c2cccc(S(=O)(=O)N3CC(C)OC(C)C3)c2)s1 (stereo unspecified)	none
Cc1ccc(S(=O)(=O)N(CC(=O)N2CCc3ccccc3C2)c2ccc(Cl)c(Cl)c2)cc1	MEKK3 PB1 HTS 146 | MEKK2wt confirm inactive | MEKK2mut confirm inactive | MEKK3-MEK5 inh inactive
CCOc1ccc(NC(=S)NCCCN2CCN(c3ccc(OC)cc3)CC2)cc1	MEKK2wt PB1 HTS 140 | MEKK2wt confirm inactive | MEKK2mut confirm inactive | MEKK3-MEK5 inh inactive
COc1ccc(C2C(C(=O)O)c3ccccc3C(=O)N2Cc2ccco2)cc1 (stereo unspecified)	none
O=C(N/N=C/c1ccc2c(c1)OCO2)C(=O)Nc1cccc(Cl)c1	none
COc1cc(/C=C2\SC(=S)N(N3CCOCC3)C2=O)cc(OC)c1OC	MEKK3 PB1 HTS 141.0 | MEKK2wt confirm inactive | MEKK2mut confirm inactive | MEKK3-MEK5 inh inactive
CCn1c(-c2cc(-c3ccccc3OC)nc3ccccc23)n[nH]c1=S	MEKK3 PB1 HTS 134.0 | MEKK2wt confirm inactive | MEKK2mut confirm inactive | MEKK3-MEK5 inh inactive
COc1ccc(Cc2noc(CN3CCCC(OCc4ccccn4)C3)n2)cc1OC (stereo unspecified)	none
CCNCCC(=O)N1c2ccccc2Sc2ccc(C(F)(F)F)cc21	none
